Experimental data from ChEMBL document CHEMBL2029265, “2-(Pyrrolidin-1-yl)ethyl-3,4-dihydroisoquinolin-1(2H)-one derivatives as potent and selective histamine-3 receptor antagonists” (J Med Chem, 2012).

Tests used:
[1] = Volume of distribution in Long Evans rat at 2 mg/kg, iv administered as single bolus dose; type: ADME, organism-based; design: dose 2 mg/kg, route intravenous; conditions: in vivo
Summary of the method: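 Male Long Evans rats, single intravenous bolus 2 mg/kg, vehicle DMSO/80% PEG 200. Plasma pharmacokinetics.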

[2] = Elimination half life in beagle dog at 2 mg/kg, iv administered as single bolus dose; type: ADME, organism-based, Canis lupus familiaris; design: dose 2 mg/kg, route intravenous; conditions: in vivo, read-out: beta t1/2 (converted)
Summary of the method: (§1)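 Male beagle dogs received a single intravenous bolus dose of 2 mg/kg. Plasma clearance, volume of distribution and elimination half-life were determined.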

Rattus norvegicus [3] = test: Reversal of time-induced cognitive deficit in po dosed rats by novel object recognition test; type: functional; conditions: read-out: MED
[4] = Toxicity in dog; type: organism-based, Canis lupus familiaris; conditions: in vivo
Summary of the method: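 14-day repeat-dose study in dogs at 20, 60 and 120 mg/kg/day, with clinical observation including cardiac rhythm and QTc; maximum tolerated dose derived from findings across dose groups.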

Rattus norvegicus [5] = test: Toxicity in rat assessed as epithelial hyperplasia at 600 mg/kg/day administered for 14 days as repeat dose; type: organism-based; conditions: in vivo, 336 h
[6] = Oral bioavailability in Long Evans rat at 10 mg/kg administered as single dose; type: ADME, organism-based; conditions: in vivo
Summary of the method: (§2)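 Male Long Evans rats received one oral dose of 10 mg/kg, formulated in 2% Tween/0.5% methyl cellulose in water. Plasma pharmacokinetic parameters were derived from this single dose.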

[7] = Tmax in Long Evans rat at 10 mg/kg, po administered as single dose; type: ADME, organism-based; design: dose 10 mg/kg, route oral; conditions: in vivo
Summary of the method: (§3)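 Male Long Evans rats, single oral dose 10 mg/kg in 2% Tween/0.5% methyl cellulose in water. Plasma pharmacokinetics.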

[8] = Elimination half life in Long Evans rat at 2 mg/kg, iv administered as single bolus dose; type: ADME, organism-based; design: dose 2 mg/kg, route intravenous; conditions: in vivo, read-out: beta t1/2 (converted)
Summary of the method: (§4)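 Male Long Evans rats were given a single intravenous bolus of 2 mg/kg in DMSO/80% PEG 200. Clearance, volume of distribution and elimination half-life were derived.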

[9] = Clearance in Long Evans rat at 2 mg/kg, iv administered as single bolus dose; type: ADME, organism-based; design: dose 2 mg/kg, route intravenous; conditions: in vivo; summary of the method: as §4
[10] = Volume of distribution in beagle dog at 2 mg/kg, iv administered as single bolus dose; type: ADME, organism-based, Canis lupus familiaris; design: dose 2 mg/kg, route intravenous; conditions: in vivo
Summary of the method: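 Male beagle dogs, single intravenous bolus 2 mg/kg. Plasma pharmacokinetics.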

Mus musculus = test: Reversal of MK-801-induced memory deficit in po dosed mice at measured after 24 hrs by social odor recognition test; conditions: read-out: MED
[11] = Oral bioavailability in beagle dog at 10 mg/kg administered as single dose; type: ADME, organism-based, Canis lupus familiaris; conditions: in vivo
[12] = Terminal half life in Long Evans rat at 10 mg/kg, po administered as single dose; type: ADME, organism-based; design: dose 10 mg/kg, route oral; conditions: in vivo, read-out: beta t1/2 (converted); summary of the method: as §3
Canis familiaris [13] = test: Toxicity in dog assessed as convulsions at >/= 60 mg/kg/day administered for 14 days as repeat dose; type: organism-based, Canis lupus familiaris; conditions: in vivo, 336 h
Summary of the method: (§5)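 Dogs dosed for 14 days in a repeat-dose toxicity study at 20, 60 and 120 mg/kg/day. Clinical signs and QTc monitored.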

Salmonella typhimurium = test: Mutagenic activity in Salmonella typhimurium assessed as revertants by Ames test; type: toxicity, organism-based; conditions: salmonella enterica subsp. enterica serovar typhimurium
Summary of the method: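 Screening Ames bacterial reverse mutation assay in Salmonella typhimurium, run at multiple dosages.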

[14] = Toxicity in rat; type: organism-based; conditions: in vivo
Summary of the method: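 14-day repeat-dose study in rats at 60, 200 and 600 mg/kg/day, with clinical observation and tissue findings; maximum tolerated dose derived from findings across dose groups.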

[15] = AUC (0 to infinity) in Long Evans rat at 10 mg/kg, po administered as single dose; type: ADME, organism-based; design: dose 10 mg/kg, route oral, time infinity; conditions: plasma; summary of the method: as §2
[16] = Cmax in Long Evans rat at 10 mg/kg, po administered as single dose; type: ADME, organism-based; design: dose 10 mg/kg, route oral; conditions: in vivo; summary of the method: as §2
[17] = Clearance in beagle dog at 2 mg/kg, iv administered as single bolus dose; type: ADME, organism-based, Canis lupus familiaris; design: dose 2 mg/kg, route intravenous; conditions: in vivo; summary of the method: as §1
Canis familiaris [18] = test: Toxicity in dog assessed as QTc prolongation at 20 mg/kg/day administered for 14 days as repeat dose; type: organism-based, Canis lupus familiaris; conditions: in vivo, 336 h; summary of the method: as §5
Canis familiaris [19] = test: Toxicity in dog assessed as arrhythmia at 20 mg/kg/day administered for 14 days as repeat dose; type: organism-based, Canis lupus familiaris; conditions: in vivo, 336 h; summary of the method: as §5
Rattus norvegicus [20] = test: Toxicity in rat assessed as respiratory distress at 600 mg/kg/day administered for 14 days as repeat dose; type: organism-based; conditions: in vivo, 336 h

CN(C)C(=O)c1ccc(-c2ccc3c(c2)CCN(CCN2CCCC2)C3=O)cc1.Cl showed a Vd [1] of 2.1 L/kg, a half-life [2] of 96 min and a minimal effective dose (Rattus norvegicus [3]) of 1 mg/kg. The MTD [4] was 20 mg/kg/day, the Activity (Rattus norvegicus [5]) was “Toxic” and the bioavailability [6] was 85%. The Tmax [7] was 18 min, the half-life [8] was 18 min and the clearance [9] was 87 mL/min/kg. For the same compound, the Vd [10] was 3.1 L/kg, the minimal effective dose (Mus musculus) was 1 mg/kg and the bioavailability [11] was 57%. For the same compound, the half-life [12] was 48 min, the Activity (Canis familiaris [13]) was “Toxic” and the Activity (Salmonella typhimurium) was “Non-toxic”. It also gave an MTD [14] of 200 mg/kg/day, an AUC(0-inf) [15] of 1650 ng·h/mL and a Cmax [16] of 989 ng/mL. The clearance [17] was 23 mL/min/kg, the Activity (Canis familiaris [18]) was “Toxic” and the Activity (Canis familiaris [19]) was “Toxic”. For the same compound, the Activity (Rattus norvegicus [20]) was “Toxic”.
